High-throughput results: PubChem BioAssay, several laboratories
PPC-1+TRAIL kill: compounds killing PPC-1 cancer cells with TRAIL present (potentiator screen, no TRAIL-free arm); PPC-1 cells + TRAIL, ATPLite viability luminescence; cell killing (% activity), % at 4 µM or 5 µM; 220,000 tested, 0.41% active;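 active = cell killing above 50% in the first pass at 4 µM, then a duplicate retest at 5 µM averaging 50% or more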
C8 TRAIL sens: caspase-8 TRAIL sensitization | AID 624354 | 360,000 tested, 1% active | inhibition (viability loss, TRAIL sensitization), % at 10 µM | NB7+C8 cells + TRAIL, ATPlite viability luminescence;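 active = compounds causing at least 50% loss of cell viability in the single-dose screen, relative to plate controls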
FLuc inhib CS: inhibits firefly luciferase, flagging false hits in luciferase inhibition screens; ATPLite firefly luciferase biochemical luminescence, 10 min; inhibition, % at 10 µM; 200,000 tested, 1.5% active; AID 1006;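 active = inhibition above about 50% when tested at 10 µM, limit read from the data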
Target sequence (P08659 whole entry, looked up): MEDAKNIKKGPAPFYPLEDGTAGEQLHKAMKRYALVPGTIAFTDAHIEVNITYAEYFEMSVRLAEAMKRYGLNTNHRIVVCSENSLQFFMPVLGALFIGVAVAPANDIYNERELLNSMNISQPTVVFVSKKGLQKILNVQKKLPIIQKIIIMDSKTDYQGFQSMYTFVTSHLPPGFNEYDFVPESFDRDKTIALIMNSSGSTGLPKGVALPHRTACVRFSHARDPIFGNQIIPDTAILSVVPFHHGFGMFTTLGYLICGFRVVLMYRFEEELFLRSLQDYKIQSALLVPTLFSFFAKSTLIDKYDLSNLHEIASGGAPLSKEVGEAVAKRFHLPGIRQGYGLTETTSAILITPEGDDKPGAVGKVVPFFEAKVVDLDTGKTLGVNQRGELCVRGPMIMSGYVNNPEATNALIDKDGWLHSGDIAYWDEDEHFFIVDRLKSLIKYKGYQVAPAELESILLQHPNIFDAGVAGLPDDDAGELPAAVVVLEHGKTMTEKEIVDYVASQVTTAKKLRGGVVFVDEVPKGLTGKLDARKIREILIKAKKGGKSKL
FLuc stim CS: firefly luciferase counter-screen for stimulation assays. P08659. ATPlite luciferase biochemical, luminescence, 10 min; 0 = ATP-free wells, 1 = DMSO control. activation factor at 10 µM. 200,000 tested, under 10 active. AID 1027;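 active = luciferase activation factor, scaled between plate controls, of at least 2 with compound at 10 µM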
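Assay system: Luciferase/luciferin detection reagent, cell-free biochemical luciferase assay / Also added: ATP substrate / Schedule: 10 min at ambient temperature / Measured by: luminescence measurement of luciferase light output / Benchmarks: low control with PBS replacing ATP, high control enzyme plus ATP without compound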
Platelet DG rel: platelet dense granule release activity. human platelet-rich plasma, SFLLRN dense granule ATP release, luminescence. inhibition, %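 (compounds screened at 7.5 µM in platelet-rich plasma)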. 300,000 tested, 0.22% active. AID 1663;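 active = mean replicate score, as percent of positive control, at or above 50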
Hits are given with their value; 0 = inactive; - = not tested or not shown. Shown are actives, neighbours in structure and some others; about 1.6% of the full set was active somewhere.

SMILES | PPC-1+TRAIL kill | C8 TRAIL sens | FLuc inhib CS | FLuc stim CS | Platelet DG rel
COc1ccc(C(=O)Nc2nnc(Cc3ccc(OC)c(OC)c3)s2)c(OC)c1 | - | 0 | - | - | 0
COCCNC(=O)C1(C)CCCN(Cc2sc(C)nc2C)C1 (stereo not drawn) | - | 0 | - | - | -
Cc1ccc(CSc2nnc(SCC(=O)N/N=C/C=C/c3ccccc3[N+](=O)[O-])s2)cc1 | 0 | 0 | 59 | 0 | 0
CCC(=O)N1CCC1(C)C(=O)Nc1ccc2scnc2c1 (stereo not drawn) | - | 0 | - | - | -
COc1cccc(-c2nc3ccccc3s2)c1 | 0 | 0 | 74.7 | 0 | 0
COc1ccc(-c2noc(CCC(=O)Nc3cccnc3)n2)cc1 | - | 0 | - | - | 0
COc1ccc(-c2cn3cccc(C)c3n2)cc1Br | 0 | 0 | 57 | 0 | 0
O=[N+]([O-])c1cc(N=Nc2ccc3ccccc3c2)ccc1O | - | 0 | - | - | 54.5
CC(=O)Oc1ccc(C(=O)NCCc2ccccc2)cc1 | 0 | 0 | 51 | 0 | 0
Cc1cc([N+](=O)[O-])ccc1NC(=O)/C=C/c1cccs1 | 0 | 0 | 0 | 0 | 0
CC(C)C[C@@H]1COc2cc(N(C)CCO)ccc2S(=O)(=O)N1 | - | 0 | - | - | -
COc1ccc(C(=O)NCc2cn3cccc(C)c3n2)cc1OC | 0 | 60 | 0 | 0 | 0
C[C@@H]1CN([C@@H](C)CO)S(=O)(=O)c2ccc(-c3ccccc3)cc2O[C@@H]1CN(C)Cc1ccccc1C(=O)O | - | 0 | - | - | -
C[C@H]1CN([C@@H](C)CO)C(=O)CCCn2cc(nn2)CO[C@@H]1CN(C)C(=O)CCC(F)(F)F | - | 0 | - | - | -
CC(=O)c1sc(NC(=O)c2ccc(C(C)(C)C)cc2)nc1C | 0 | 54.8 | 0 | 0 | 0
O=C(N=c1nc2ccccn2s1)c1ccccc1 | 83.5 | 83.9 | 95.2 | 0 | 0
COc1cccc(Nc2nc(C(N)Cc3ccc(C(F)(F)F)cc3)cs2)n1 (stereo not drawn) | - | 0 | - | - | -
CC(C)CNc1ncnc2c1ncn2[C@H]1CN(CCc2ccccc2)C[C@@H](CO)O1 | - | 0 | - | - | -
COc1ccc(C(=O)Nc2cc(C)on2)c(OC)c1 | - | 0 | - | - | 0
CC(OC(=O)CNC(=O)C12CC3CC(CC(C3)C1)C2)C(=O)Nc1ccc(N2CCOCC2)cc1 (stereo not drawn) | 0 | 0 | 0 | 0 | 84.9
COCCNC(=S)N(C)[C@H]1C[C@H]2c3cc(N4CCN(C)CC4)ccc3CCN2C(=O)[C@H]1[C@H](C)O | - | 0 | - | - | -
Cc1ccc(C2CC2c2n[nH]c(=S)n2-c2cccc(C)c2)cc1 (stereo not drawn) | 0 | 0 | 0 | 0 | 0
Cc1ccc(NC(=O)Nc2cccs2)cc1 | 0 | 0 | 64 | 0 | 0
CS(=O)(=O)N1Cc2cc(C(=O)NCC3CC3)nc(-c3cccc(-c4cccnc4)c3)c2[C@H]1CCO | - | 0 | - | - | -
COCCn1c(C)cc(C(=O)CSc2nnc(C)s2)c1C | 0 | 50 | 70 | 0 | 0
SMILES | PPC-1+TRAIL kill | C8 TRAIL sens | FLuc inhib CS | FLuc stim CS | Platelet DG rel
C[C@@H]1CN([C@@H](C)CO)S(=O)(=O)c2ccc(Br)cc2O[C@H]1CN(C)C(=O)C1CCOCC1 | - | 0 | - | - | -
CC(=C/c1ccccc1)/C=N/NC(=O)c1ccc2nc[nH]c2c1 | 0 | 0 | 82 | 0 | 0
Cc1cccc(-c2cc3nc(-c4ccccc4)cc(=O)n3[nH]2)c1 | - | 44 | - | - | 0
C/C(=N\NC(=O)c1cc(-c2cccnc2)nc2ccccc12)c1ccc(O)cc1O | 51.1 | 0 | 0 | 0 | 0
COc1ccc(-c2oc3c4c2C(=O)OCCOC4CCC3)cc1 (stereo not drawn) | - | 0 | - | - | -
Nc1ncnc2c1ncn2[C@@H]1O[C@H](COP(=O)(O)O)[C@@H](O)[C@H]1O | - | 0 | - | - | 83
O=c1[nH]nc(-c2ccc(F)cc2)cc1-c1ccccc1 | - | 0 | - | - | 0
CCCS(=O)(=O)NC(=O)C1(C)CCCN(C(=O)c2nc3ccccc3s2)C1 (stereo not drawn) | - | 0 | - | - | -
O=C(N=Nc1c(O)[nH]c2ccccc12)c1cccs1 | 0 | 62 | 89 | 0 | 0
COCC(C)Nc1ncnc2c1cnn2-c1ccc(Cl)cc1 (stereo not drawn) | - | 0 | 0 | 0 | 0
CCNC(=O)COC(=O)c1ccc(-c2nc3ccccc3s2)s1 | 0 | 0 | 87 | 0 | 0
Nc1nc(N)c(N=Nc2ccccc2)c(=O)[nH]1 | - | 64.2 | - | - | -
CC1(C(=O)Nc2cnc3ccccc3c2)CCN1C(=O)c1ccccc1CCc1ccccc1 (stereo not drawn) | - | 0 | - | - | -
Cc1ccc2nsnc2c1NS(=O)(=O)c1c(C)ccc2nsnc12 | 0 | 0 | 0 | 0 | 0
COC(=O)Nc1nnc(-c2ccccc2OC)s1 | 0 | 0 | - | - | 0
Cc1nn(-c2nc3ccccc3s2)c(N)c1-c1ccccc1 | 0 | 0 | 52 | 0 | 0
COC(=O)c1cc(OCC(=O)Nc2ccc3c(c2)CCC3)cc(C(=O)OC)c1 | - | 94 | - | - | -
O=C(Nc1ccc2c(c1)OCO2)c1ccc(Br)s1 | 0 | 0 | 60.9 | 0 | 0
